Assay outcomes from PubChem.
Beta apoptosis = inhibitors of cytokine-induced beta cell apoptosis, primary screen, luminescence. protection from apoptosis, % (test concentration not listed). INS-1E cytokine-induced death, ATP luminescence, 48 h; percent of positive-control rescue, neutral wells zero. hit rate 0.8% among 300,000;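 active = Every replicate reaches about 75%, or at least half do and their mean reaches it too, limit read from the data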;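 note: higher means more ATP so stronger rescue from cytokine killing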
CSC inhib = cancer stem cell viability inhibitors, primary screen, luminescence; cancer stem cell-like cells viability; inhibition, % at 7.5 µM; hit rate 1.1% among 300,000; in the data active = inhibition above about 75%; tested in HMLE shEcad cells
T cruzi inh = inhibitors of intracellular T. cruzi growth, primary screen, luminescence, NIH3T3 host cells; AID 1885, 2009; T. cruzi beta-gal in NIH3T3, 90 h; inhibition, % (concentration not given with the values); hit rate 1.4% among 300,000;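 active = mean inhibition across valid replicates above about 55%, limit read from the data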;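 note: signal also drops with host cell toxicity which is not excluded here; higher percent means less beta-gal luminescence so fewer parasites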
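compound dosing = single 50 nL compound addition per well in DMSO | material = NIH/3T3 host cells with β-galactosidase reporter T. cruzi | input = 5,000 host fibroblasts per well | timing = ≥90 h infection period, 3 h prior cell attachment | read-out basis = percent inhibition of parasite-derived β-gal signal | detection = GalScreen β-gal luminescence, detergent lysis, 60 min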
SKKanGAS inh = S. pyogenes SKKanGAS growth inhibitors in kanamycin, primary screen, streptokinase expression inhibitor project, SKKanGAS strain, BacTiter-Glo luminescence; hit rate 1.3% among 300,000; 6 h; inhibition, % at 7.5 µM;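 active = mean replicate score, as percent of positive control median, at least 50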;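 note: strain carries kanamycin resistance gene driven by streptokinase promoter and grows in 40 µg/ml kanamycin; loss of luminescence reflects streptokinase promoter inhibition or plain growth inhibition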
Calb FLC = C. albicans growth inhibition with fluconazole, primary screen, CaCi-2 strain, Alamar Blue fluorescence | C. albicans CaCi-2 (fluconazole-resistant clinical isolate) + fluconazole, 48 h | hit rate 0.57% among 300,000 | growth inhibition, % (no concentration beside the values);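 active = growth inhibition above about 58% in most replicates, limit read from the data, passing the limit was not always enough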;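 note: all wells also contain fluconazole at 8 µg/ml as a sub-toxic cotreatment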
Mdm2 MdmX PPI = inhibitors of human Mdm2-MdmX association, primary screen, cell-based, luminescence, split luciferase, SaOS-2, uHTS; Protein Mdm4 (Homo sapiens) + E3 ubiquitin-protein ligase Mdm2 (Homo sapiens), …; AID 485346, 2010; hit rate 3% among 330,000; inhibition, % at 8 µM; SaOS-2 split-luciferase Mdm2/MdmX complementation;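 active = inhibition of at least 50% at 8 µM in the primary screen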
Target sequence (O15151 whole entry, looked up): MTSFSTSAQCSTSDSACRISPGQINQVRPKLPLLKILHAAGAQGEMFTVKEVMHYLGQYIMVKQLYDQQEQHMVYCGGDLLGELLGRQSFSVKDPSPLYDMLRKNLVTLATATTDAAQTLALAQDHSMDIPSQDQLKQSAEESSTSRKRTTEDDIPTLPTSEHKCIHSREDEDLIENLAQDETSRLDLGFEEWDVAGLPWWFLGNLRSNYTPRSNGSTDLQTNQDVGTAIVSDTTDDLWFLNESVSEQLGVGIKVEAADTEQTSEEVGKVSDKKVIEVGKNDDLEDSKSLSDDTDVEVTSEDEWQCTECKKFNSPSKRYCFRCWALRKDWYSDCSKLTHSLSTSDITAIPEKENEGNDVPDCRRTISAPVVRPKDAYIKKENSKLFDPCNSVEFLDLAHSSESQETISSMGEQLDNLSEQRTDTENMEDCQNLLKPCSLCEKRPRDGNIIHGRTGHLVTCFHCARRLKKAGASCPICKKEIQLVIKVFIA
Target sequence (Q00987 whole entry, looked up): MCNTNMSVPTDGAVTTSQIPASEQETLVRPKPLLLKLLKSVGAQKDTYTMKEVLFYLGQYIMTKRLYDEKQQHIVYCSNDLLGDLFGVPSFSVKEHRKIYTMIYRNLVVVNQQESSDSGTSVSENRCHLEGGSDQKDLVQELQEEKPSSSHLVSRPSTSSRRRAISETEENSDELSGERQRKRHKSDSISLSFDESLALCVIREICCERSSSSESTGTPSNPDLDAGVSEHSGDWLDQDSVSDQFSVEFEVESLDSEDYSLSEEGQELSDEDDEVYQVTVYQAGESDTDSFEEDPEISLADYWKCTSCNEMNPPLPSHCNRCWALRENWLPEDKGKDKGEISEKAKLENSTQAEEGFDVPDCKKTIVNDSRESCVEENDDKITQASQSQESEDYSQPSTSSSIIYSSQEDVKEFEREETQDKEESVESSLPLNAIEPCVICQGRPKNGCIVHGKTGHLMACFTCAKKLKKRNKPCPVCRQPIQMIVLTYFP
Mdm2 MdmX conf = Mdm2-MdmX complex disruptors, retested hits, confirmation, luminescence, single concentration | shares compounds with Mdm2 MdmX PPI | hit rate 55% among 10,000 | inhibition, % at 8 µM | AID 489028, 2010 | Mdm2-MdmX binding, luminescent assay; in the data active = inhibition above about 40%
FLuc counter = full-length luciferase signal inhibition, confirmation, counter-screen for Mdm2/MdmX interaction inhibitor project, cell-based, single concentration, SaOS-2. SaOS-2 full-length luciferase counterscreen, luminescence. shares compounds with Mdm2 MdmX PPI. inhibition, % at 8 µM. hit rate 77% among 6,200;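 active = mean inhibition at 8 µM reaching about 37%, which flags the compound as non-specific, limit read from the data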;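 note: p53-null SaOS-2 cells with luciferase driven by a doxycycline-inducible promoter; compound on cells about two nights before reading with doxycycline added after day one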
A number is an active result; 0 = inactive; ? = inconclusive; - = no result given. Most compounds without a hit are left out; they make up all but 5.7% or so of the library.

SMILES	Beta apoptosis	CSC inhib	T cruzi inh	SKKanGAS inh	Calb FLC	Mdm2 MdmX PPI	Mdm2 MdmX conf	FLuc counter
Cc1cc(C)c(C#N)c(SCc2nnc(-c3ccccc3)o2)n1	0	-	0	0	0	84.8	90.9	49.0
COc1ccc2sc(-c3ccc(N(C)C)cc3)c(C#Cc3cncn3C)c2c1	0	104	-	-	-	74	0	-
O=C(NCc1cccc(Cl)c1)c1ccc(CS(=O)Cc2ccccc2Cl)o1 (stereo not drawn)	0	0	0	0	0	0	-	-
Cc1ccccc1NC(=O)c1cccc(N2C(=O)C3C4CC(C(Br)C4Br)C3C2=O)c1 (stereo not drawn)	0	0	-	-	0	0	-	-
Cc1ccc2c(c1)C(c1ccc([N+](=O)[O-])cc1)=NNC(c1ccc(Br)cc1)=N2	0	0	0	0	0	71.4	0	-
Cc1ccc(CNC(=O)c2ccc3c(=O)n4c(-c5ccc(C)cc5)csc4nc3c2)cc1	0	-	0	0	0	57	44	90
Cc1cc(N2CCN(c3ccc([N+](=O)[O-])c4cccnc34)CC2)c2ccccc2n1	0	0	0	0	0	94.5	80.4	55.5
CCOC(=O)C1=C(C)NC(C)=C(C(=O)OCC)C1c1ccccc1/C=C/C(=O)OC(C)(C)C	0	99	0	0	-	72	0	-
COC(=O)c1cc(=O)n(Cc2ccco2)c(=Nc2ccc(F)cc2)s1	0	0	0	0	0	58	0	-
COC(=O)c1cc(C(=O)N2CCN(c3cccc(C)c3C)CC2)cc([N+](=O)[O-])c1	0	0	0	0	0	55	48	54
CCCOc1cccc(-c2cc(C(=O)N/N=C/c3cccnc3)c3ccccc3n2)c1	0	0	-	-	0	0	-	-
CCOc1ccc(/C=C2\SC(=S)N(CCC(=O)N(CCO)c3ccccc3)C2=O)cc1	0	0	0	0	0	65.0	0	-
CCOCCOC(=O)C1=C(C)NC2=C(C(=O)CC(c3cccs3)C2)C1c1ccsc1 (stereo not drawn)	0	0	0	0	0	0	-	-
CC(=O)NCC1CCN(C(=O)C2CCC(=O)N(CCc3cccc(F)c3)C2)CC1 (stereo not drawn)	0	0	0	0	0	0	-	-
Cc1ccc(NC(=O)OCc2cccs2)cc1	-	0	0	0	0	0	-	-
O=C(CSc1ccc(Cl)cc1)N/N=C/c1ccc([N+](=O)[O-])o1	0	0	0	?	?	0	-	-
O=C1CC(N2CCN(S(=O)(=O)c3ccc([N+](=O)[O-])cc3)CC2)C(=O)N1c1ccccc1F (stereo not drawn)	0	-	-	-	-	0	-	-
CN(C(=O)c1ccc(S(=O)(=O)c2cccc(Cl)c2)c([N+](=O)[O-])c1)C1CCCCC1	0	0	0	0	0	72.5	60.0	0
Cc1noc(C)c1-c1nc(CSc2ccccc2)no1	0	0	0	0	0	0	-	-
Cc1cc(NC(=O)C(=O)c2cn(C)c3ccccc23)no1	0	0	0	0	0	0	-	-
Cc1ccc(C)c(CN2CCC(CNC(=O)Nc3ccc(Br)cc3F)CC2)c1	0	0	0	0	0	56	44	69
CCOc1ccc(NC(=S)NC(=O)c2cncc(Br)c2)cc1	0	0	0	0	0	0	-	-
CCCCC(=O)Nc1ccc(NC(=O)c2ccc(C)c([N+](=O)[O-])c2)cc1OC	0	0	0	0	0	0	-	-
CCOc1cc(/C=C2\CCC/C(=C\c3cc(Cl)c(O)c(OCC)c3)C2=O)cc(Cl)c1O	75	0	0	0	0	100	94	0
O=C(Nc1ccc(OC(F)(F)F)cc1)C1CCCN(C(=O)c2ccc(Cl)cc2)C1 (stereo not drawn)	0	0	-	-	-	0	-	-
SMILES	Beta apoptosis	CSC inhib	T cruzi inh	SKKanGAS inh	Calb FLC	Mdm2 MdmX PPI	Mdm2 MdmX conf	FLuc counter
O=C(N/N=C/c1ccc([N+](=O)[O-])o1)c1cn2ccc3ccccc3c2n1	0	0	0	0	0	82.0	0	-
O=c1[nH]c2cc3c(cc2cc1C(c1nnnn1Cc1ccccc1)N1CCCCCC1)OCCO3 (stereo not drawn)	0	0	0	0	0	0	-	-
COc1cccc(Cn2c(-c3nonc3N)nc3ccccc32)c1	0	0	0	0	0	53.5	56.0	70.0
CCN(CC)S(=O)(=O)c1cccc(-n2c(O)c(C=Nc3ccccc3C(=O)O)c3ccccc3c2=O)c1	0	0	72.2	0	0	67.2	67.7	36.5
COC(=O)C1CCN(C(=O)c2oc3c(Cl)cc(C)cc3c2C)CC1	0	0	0	0	0	0	-	-
CCn1c2ccccc2c2c3ncc4cccn4c3ccc21	0	0	0	0	0	0	-	-
Brc1ccc2[nH]c3c(N4CCc5ccccc5C4)ncnc3c2c1	0	80.0	0	85.9	0	69.2	0	-
COc1ccccc1CN1C(=NC(=O)C2CCCCC2)SC2CS(=O)(=O)CC21 (stereo not drawn)	0	0	0	0	0	0	-	-
CC(C)c1cccc(C(C)C)c1NC(=O)c1ccc(OCC(=O)NCc2ccccc2)cc1	0	0	0	0	0	75	60	56
O=C(NNC(=O)C1CCN(S(=O)(=O)c2c(Cl)cccc2Cl)CC1)c1ccccc1O	0	0	0	0	0	56.2	54.0	53.7
COc1ccc(/C=C2\SC(=S)N(CCCCCC(=O)Nc3cc(C)on3)C2=O)cc1OC	0	0	0	0	0	65.7	0	-
CCOC(=O)N1CCN(CCC(=O)Nc2ccc(F)c(F)c2)CC1	-	0	0	0	0	0	-	-
Cc1ccc(SC(c2ccccc2)C(Cn2cncn2)C(=O)c2ccccc2)cc1 (stereo not drawn)	0	0	0	0	0	60.3	0	-
COc1ccc([C@@H]2[C@@H]3C(=O)N(C(C)(C)C)C(=O)[C@@H]3[C@]3(CC(C)C)C(=O)N(c4ccc(C(F)(F)F)cc4)C(=O)N23)cc1	0	0	0	0	0	74.0	75.7	0
O=C(COC(=O)c1ccc(O)cc1)Nc1ccc2c(c1)OCO2	0	0	-	-	-	0	-	-
COc1ccc(-c2oc3ncnc(NCCCN4CCOCC4)c3c2-c2ccc(OC)cc2)cc1	0	0	0	0	0	60	0	-
COc1ccc([C@@H]2[C@@H]3C(=O)N(C(C)(C)C)C(=O)[C@@H]3[C@]3(Cc4ccccc4)C(=O)N(c4ccc(C(F)(F)F)cc4)C(=O)N23)cc1	0	0	0	0	0	85	90	0
CC(C)(Oc1ccc(Cl)cc1)C(=O)O/N=C(\N)c1ccncc1	0	0	0	0	0	0	-	-
CS(=O)(=O)c1ccc(C(=O)OCC(=O)NC(=O)C2CCCCC2)cc1[N+](=O)[O-]	0	0	0	0	0	50	0	-
O=C(CCNC(=O)C1CCN(S(=O)(=O)c2ccc(F)cc2)CC1)NCc1cccnc1	0	0	0	0	?	0	-	-
